Diaphorase act – counter-screen for diaphorase-based assays: diaphorase activators and chemical reducers; activation factor at 20 µM; Diaphorase/resazurin coupled assay, resorufin fluorescence, 16 min; stronger effect = higher value; 1 = vehicle wells, 0 = NADH-free wells; 190,000 tested, 0.005% active;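 active = diaphorase activity raised at least twofold by the compound at 20 µM; inactive = activation factor below 2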
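Test system: Clostridium kluyveri diaphorase, purified enzyme. Buffer or medium: 50 mM HEPES pH 7.4 buffer plus MgCl2 and Tween 20. Also added: 0.114 mM NADH and 0.1 mM resazurin, final amounts. Dosing: compound 20 µM once, DMSO 1%. Schedule: 16 min enzyme reaction, ambient temperature. Detection: fluorescence of resorufin, 544 nm excitation, 590 nm emission.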
Diaphorase inh – counter-screen for diaphorase-based assays: diaphorase inhibitors and chemical oxidizers. diaphorase resazurin-to-resorufin fluorescence, NADH, 16 min; bacterial (C. kluyveri) enzyme, not human. inhibition, % at 20 µM. 190,000 tested, 0.69% active;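 active = primary screen inhibition at 20 µM above a set limit, cut at about 50% in these data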;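 also: plate controls were DMSO with full reaction for no effect and wells lacking NADH for full effect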
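material = Clostridium kluyveri diaphorase enzyme | amount = 0.14 U/mL diaphorase, enzyme working solution | schedule = incubation 16 min, room temperature | detection = fluorescence of resorufin formed from resazurin, Ex 544/Em 590 nm | benchmarks = positive control minus NADH, DMSO neutral control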
G6PDH counter – counter-screen for G6PDH assay hits: L. mesenteroides G6PDH inhibition | Purified L. mesenteroides G6PDH, diaphorase/resazurin coupled fluorescence, 45 min | inhibition, % at 5 µM | 200,000 tested, 0.12% active | AID 1020; in the data active = inhibition above about 50%
HKDC1 inhibitor – HKDC1 (human) hexokinase inhibition; Q2TB90; inhibition, % at 20 µM; 340,000 tested, 0.16% active; recombinant HKDC1, G6PDH/diaphorase resazurin coupled fluorescence;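 active = inhibition above about 35% when tested at 20 µM, limit read from the data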;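 also: plate controls were DMSO wells with enzyme for no effect and DMSO wells lacking enzyme for full effect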
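Test system: Recombinant HKDC1 (HK5) hexokinase enzyme, produced in-house | Input: HKDC1 at 5 µg/mL | Buffer or medium: Tris pH 8.0 buffer with MgCl2, Tween-20, BSA, BME | Schedule: 90 min reaction incubation at room temperature, dark | Technique: Resazurin-to-resorufin fluorescence via G6PDH and diaphorase coupling, 525/613 nm | Controls: DMSO wells with and without enzyme mix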
PfGluPho inh – PfG6PD (Plasmodium falciparum) enzyme inhibition; PfGluPho enzyme, NADPH resazurin-diaphorase fluorescence; inhibition, % at 20 µM; 350,000 tested, 0.78% active; AID 504690;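 active = inhibition reaching at least a set limit at 20 µM in the primary screen, cut at about 59% in these data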;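 also: 0% = DMSO wells with substrate and 100% = DMSO wells lacking glucose-6-phosphate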
Numbers without * were called inactive; . = not tested or not shown. The list is not random: actives were taken first. Their share in the collection is about 1.3%.

SMILES | Diaphorase act | Diaphorase inh | G6PDH counter | HKDC1 inhibitor | PfGluPho inh
C=CCOC(=O)C1=C[C@H](c2ccc(Br)cc2)[C@@H](CCCO)[C@H](OCC)O1 | 0.4 | 55* | 9 | 1 | 9
COc1ccc(NC(=O)c2ccc(-c3ccc([N+](=O)[O-])cc3)o2)cc1OC | 0.7 | 30 | -2 | 5 | 29
O=C(NNC(=O)C1CC(c2cccs2)=NO1)Nc1ccccc1 (centres undefined) | . | . | . | 0 | 11
Cc1ccccc1C(=O)N/N=C/c1ccc([N+](=O)[O-])s1 | 1 | 2 | 8 | 10 | 35
S=c1[nH]nc(-c2cccnc2)n1/N=C/c1ccccc1 | . | . | . | -3 | 7
COc1ccc2cc(C(c3nnnn3C3CCCC3)N3CCc4ccccc4C3)c(=O)[nH]c2c1 (centres undefined) | 0.4 | 56* | 17 | 2 | 15
CCN1CCc2nc(N)sc2C1 | 1 | 2 | 0 | -5 | 62*
CC(OC(=O)COc1ccc(C#N)cc1)C(=O)Nc1ccc(Cl)cn1 (centres undefined) | . | . | . | -4 | 7
OCCN1CCN(Cc2cc(Cl)c3cccnc3c2O)CC1 | 0.3 | 69* | 53* | 0 | 18
Cc1cc(-c2n[nH]c(=S)n2/N=C/c2cccc([N+](=O)[O-])c2)n[nH]1 | 0.4 | 62* | -2 | 13 | 15
Cc1cc(C)c2c(N)c(C(=O)NN3CC(=O)N(c4ccccc4)CC3=O)sc2n1 | . | . | . | -2 | 13
Cc1cc(=O)oc2cc(OCC(=O)OCC(=O)NCc3ccc4c(c3)OCO4)ccc12 | 1 | 3 | 5 | 3 | -16
CC1(C)Cc2c(sc(NC(=S)NC(=O)c3ccccc3)c2C(=O)O)CO1 | 0.2 | 78* | 9 | 1 | -12
CC(=O)c1c(O)c2ccccc2n(Cc2ccccc2)c1=O | . | . | . | 0 | -2
O=C(/C=C/c1ccco1)Nc1cccc2cccnc12 | 0.4 | 63* | -8 | 21 | 11
CN(Cc1c(O)ccc2c1oc(=O)c1ccccc12)C1CCCCC1 | 0.1 | 94* | 8 | 22 | 34
Cc1[nH]c2ccc(C(=O)Nc3ccncc3)cc2c1C | . | . | . | 3 | 53
Cc1ccc(S(=O)(=O)Nc2ccc(Br)cc2C(NCC(=O)O)c2ccccc2)cc1 (centres undefined) | 0.9 | 15 | -2 | 1 | -32
CCc1cc(-c2n[nH]c(C)c2Oc2ccc(C(C)C)cc2)c(O)cc1O | 0.9 | 14 | 4 | 2 | 5
C=CC1=C2C=C(C3CC3)N(C3CC3)C=C2C(=O)C(C)(OC(=O)c2ccco2)C1=O (centres undefined) | . | . | . | 13 | 26
CC(=O)NC(Cc1ccccc1)C(=O)NC(Cc1ccccc1)C(=O)O (centres undefined) | . | . | . | 2 | -11
CCCC[n+]1c(C)sc2ccc(C)cc21 | 0.3 | 66* | 13 | 0 | 26
CC(C)CN=Cc1c(O)c([N+](=O)[O-])cc2oc3c(c12)CCCC3 | 0.4 | 56* | -6 | 9 | 9
Cc1ccc(C)c(/C=N/n2cc(-c3ccccc3)[nH]c2=S)c1 | 0.2 | 76* | -8 | -5 | 28
O=c1c2ccccc2sn1-c1cc(S(=O)(=O)N2CCOCC2)ccc1N1CCOCC1 | 1 | 4 | 7 | 0 | 111*
SMILES | Diaphorase act | Diaphorase inh | G6PDH counter | HKDC1 inhibitor | PfGluPho inh
CC1Sc2ccc(S(=O)(=O)N3CCC(C(N)=O)CC3)cc2NC1=O (centres undefined) | . | . | . | -2 | -5
CC(C)c1nc2sc3c(=O)[nH]c(=S)[nH]c3c2c2c1CCC2 | 0.1 | 85* | 4 | . | .
Cc1nnc(SCC(=O)Nc2c(C)n(C)n(-c3ccccc3)c2=O)n1Cc1ccccc1 | 0.9 | 13 | -2 | 14 | -18
COc1ccccc1N1CCN(Cc2cc(Br)c(O)c3ncccc23)CC1 | 0.4 | 58* | 19 | -27 | -4
CC(=O)c1ccc(NC(=O)CSc2nnc(-c3ccco3)c(-c3ccco3)n2)cc1 | 0.2 | 81* | 38 | 12 | 30
Cc1cccc(C(=O)NC(=S)Nc2ccccc2C(=O)O)c1 | 0.5 | 51* | 9 | -10 | 20
CCn1c(C)c(C(C)=O)c(N2CCN(c3ccc(OC)cc3)CC2)nc1=S | 0.9 | 13 | 8 | -2 | 17
CC(C)COCc1ccc(O)c2ncccc12 | 0.4 | 55* | 25 | -14 | -16
CCCCn1c(Cc2ccccc2)nnc1SCC(=O)Nc1cc(C)on1 | 0.4 | 59* | -1 | -5 | 5
